Results reported in ChEMBL document CHEMBL1130250, “NAcSDKP analogues resistant to angiotensin-converting enzyme” (J Med Chem, 1997).
Peptide text beside a SMILES is read from it. * marks the point of attachment. Pyrrolidide = C1CCN(*)C1

Experiments:
[1] = target: T1, Angiotensin-converting enzyme (Oryctolagus cuniculus) (UniProt P12822); assay: In vitro stability of compound toward enzymatic degradation by rabbit lung Angiotensin I converting enzyme after 24 hr incubation
T1 sequence (whole entry): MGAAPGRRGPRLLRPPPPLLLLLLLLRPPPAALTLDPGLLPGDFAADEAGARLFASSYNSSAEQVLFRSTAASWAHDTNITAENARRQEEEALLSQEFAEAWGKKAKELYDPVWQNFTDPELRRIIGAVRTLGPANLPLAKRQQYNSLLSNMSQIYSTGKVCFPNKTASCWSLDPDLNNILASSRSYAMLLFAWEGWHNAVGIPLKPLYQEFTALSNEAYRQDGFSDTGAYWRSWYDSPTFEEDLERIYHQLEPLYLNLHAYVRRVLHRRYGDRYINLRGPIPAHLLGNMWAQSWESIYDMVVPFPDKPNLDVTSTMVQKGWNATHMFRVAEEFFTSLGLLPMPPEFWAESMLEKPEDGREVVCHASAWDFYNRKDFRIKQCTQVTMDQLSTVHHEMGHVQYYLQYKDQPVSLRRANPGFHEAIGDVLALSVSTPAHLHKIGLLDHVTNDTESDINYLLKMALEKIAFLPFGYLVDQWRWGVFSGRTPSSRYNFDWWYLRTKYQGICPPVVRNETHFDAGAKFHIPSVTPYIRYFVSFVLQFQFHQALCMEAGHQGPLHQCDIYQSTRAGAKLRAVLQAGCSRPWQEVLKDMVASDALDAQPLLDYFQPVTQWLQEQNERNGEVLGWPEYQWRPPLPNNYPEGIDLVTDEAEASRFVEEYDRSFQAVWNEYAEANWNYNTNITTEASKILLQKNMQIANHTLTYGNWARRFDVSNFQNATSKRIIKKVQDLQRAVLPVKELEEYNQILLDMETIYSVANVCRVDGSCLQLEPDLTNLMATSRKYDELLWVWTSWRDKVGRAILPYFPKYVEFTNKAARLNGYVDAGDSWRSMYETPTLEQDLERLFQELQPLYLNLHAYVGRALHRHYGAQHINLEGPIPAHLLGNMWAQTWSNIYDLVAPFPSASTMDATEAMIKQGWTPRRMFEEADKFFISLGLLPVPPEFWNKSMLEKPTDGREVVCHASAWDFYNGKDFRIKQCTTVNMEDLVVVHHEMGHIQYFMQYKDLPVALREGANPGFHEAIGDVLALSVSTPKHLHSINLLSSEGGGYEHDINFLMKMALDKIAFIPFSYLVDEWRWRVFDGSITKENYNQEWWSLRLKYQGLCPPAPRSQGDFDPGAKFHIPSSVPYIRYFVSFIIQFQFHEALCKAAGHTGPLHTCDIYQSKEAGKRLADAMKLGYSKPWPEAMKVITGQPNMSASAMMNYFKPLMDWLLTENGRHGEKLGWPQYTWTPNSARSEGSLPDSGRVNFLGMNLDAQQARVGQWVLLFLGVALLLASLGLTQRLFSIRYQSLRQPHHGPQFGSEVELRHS
How it was run: (§1)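 Degradation assay: rabbit lung ACE preincubated 30 min at 37 °C in Tris-maleate pH 7 (100 mM Tris, 50 mM NaCl, 10^-5 M ZnSO4). Peptide then added at 50 µM final with enzyme at 0.1 unit/mL, 37 °C for 30 min or 24 h. Stopped with 1% TFA, then RP-HPLC at 215 nm. Residual intact peptide read from peak area against t=0 and a 5-50 calibration curve. Mean of two experiments in triplicate.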

[2] = target: T1, Angiotensin-converting enzyme (Oryctolagus cuniculus); assay: In vitro stability of compound toward enzymatic degradation by rabbit lung Angiotensin I converting enzyme after 30 minutes incubation; how it was run: as §1
[3] = target: T1, Angiotensin-converting enzyme (Oryctolagus cuniculus); assay: In vitro stability of compound (50 uM) to inhibit NAcSDKP hydrolysis by rabbit lung Angiotensin I converting enzyme after 30 minutes incubation
How it was run: (§2)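 Rabbit lung ACE (0.1 unit/mL final) in Tris-maleate buffer pH 7 (100 mM Tris, 50 mM NaCl, 10^-5 M ZnSO4). Analogue (final 0.5, 5 or 50 µM) preincubated with enzyme 30 min at 37 °C. NAcSD[3H]KP (tritium on lysine side chain) plus cold peptide, 5 µM final, then added for 30 min at 37 °C. Frozen at -80 °C and run on high-voltage paper electrophoresis. Residual labelled substrate radioactivity compared with t=0. Duplicates, mean of two experiments.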

[4] = target: T1, Angiotensin-converting enzyme (Oryctolagus cuniculus); assay: In vitro stability of compound (5 uM) to inhibit NAcSDKP hydrolysis by rabbit lung Angiotensin I converting enzyme after 30 minutes incubation; how it was run: as §2
[5] = target: T1, Angiotensin-converting enzyme (Oryctolagus cuniculus); assay: In vitro stability of compound (0.5 uM) to inhibit NAcSDKP hydrolysis by rabbit lung Angiotensin I converting enzyme after 30 minutes incubation; how it was run: as §2
[6] = target: T1, Angiotensin-converting enzyme (Oryctolagus cuniculus); assay: In vitro stability of compound (51 uM) to inhibit NAcSDKP hydrolysis by rabbit lung Angiotensin I converting enzyme after 30 minutes incubation; how it was run: as §2

| Residual peptide [1] | Residual peptide [2] | Residual peptide [3] | Residual peptide [4] | Residual peptide [5] | Residual peptide [6] | SMILES |
| --- | --- | --- | --- | --- | --- | --- |
| 99.4% | 99.7% | 50.3% | 48.8% | 47.3% | – | CC(=O)N[C@@H](CO)C(=O)N[C@@H](CC(=O)O)C(=O)N[C@@H](CCCCN)CN1CCC[C@H]1C(=O)O |
| 100% | 100% | 41.7% | 49.3% | 46% | – | CC(=O)N[C@@H](CO)C(=O)N[C@H](CN[C@@H](CCCCN)C(=O)N1CCC[C@H]1C(=O)O)CC(=O)O |
| – | 43.6% | – | – | – | – | CC(=O)N[C@@H](CO)C(=O)N[C@@H](CC(=O)O)C(=O)N[C@@H](CCCCN)C(=O)N1CCC[C@H]1C(=O)O (Ac-SDKP-OH) |

More lines, now with the values behind:

| SMILES | Residual peptide [1] | Residual peptide [2] | Residual peptide [3] | Residual peptide [4] | Residual peptide [5] | Residual peptide [6] |
| --- | --- | --- | --- | --- | --- | --- |
| CC(=O)N[C@@H](CO)C(=O)N[C@@H](CC(=O)O)C(=O)N[C@@H](CCCCN)C(=O)N1CCCC1 (Ac-Ser-Asp-Lys-Pyrrolidide) | 0% | 36.2% | – | – | – | – |
| CC(=O)N[C@@H](CO)C(=O)N[C@@H](CC(=O)O)C(=O)N[C@@H](CCCCN)C(=O)N1CCC[C@H]1C(N)=O (Ac-SDKP-NH2) | 96.7% | 99.9% | 49.7% | 50.1% | 46% | – |
| CC(=O)N[C@@H](CO)CN[C@@H](CC(=O)O)C(=O)N[C@@H](CCCCN)C(=O)N1CCC[C@H]1C(=O)O | 97.6% | 99.7% | 46.7% | – | 46.9% | 54% |
